# An excerpt weighted towards active compounds, which were near 0.58% of everything screened.
# PglD DTNB = inhibitors of Campylobacter jejuni PglD acetyltransferase. inhibition, % at 12.5 µM. actives 0.098% (n = 360,000). purified PglD enzyme, DTNB colorimetric CoA detection; in the data active = inhibition above about 16%, passing the limit was not always enough; inconclusive = no clear call, values can overlap the other calls
# PvdQ acylase = P. aeruginosa PvdQ acylase inhibition. purified PvdQ acylase, fluorescence plate reader. inhibition, % at 10 µM. actives 0.063% (n = 340,000); in the data active = inhibition above about 30%, passing the limit was not always enough; inconclusive = no clear call, values can overlap the other calls;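 also: 0% = vehicle neutral wells and 100% = reference inhibitor wells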
# ERp5 block = inhibitors of human ERp5 | Q15084 | ERp5 insulin aggregation, absorbance 650 nm, 90 min | inhibition, % at 9.99 µM | actives 0.05% (n = 350,000);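 active = mean replicate inhibition above about 25%, with every replicate also reaching it, limit read from the data, passing the limit was not always enough; inconclusive = only one of those two criteria met; inactive = neither criterion met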
# Cneo AK release = causes C. neoformans cell lysis | lysis activity, % at 15 µM | adenylate kinase release luminescence, 4 h; normalised: neutral wells 0, clomiphene wells 100 | AID 651654 | actives 0.2% (n = 360,000);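 active = mean lysis activity across replicates of at least 80%, whatever share of replicates individually reach that level; inactive = mean lysis activity below 80%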
#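 Test system: log-phase Cryptococcus neoformans yeast cells; Quantity: yeast cell density of 5 × 10^6 cells/mL; Buffer or medium: YPD; Doses: single compound concentration per well; Timing: 4 h at 37 °C static, read 1 h later; Measured by: AK luminescence; Read-out basis: lysis from increased AK signal; Control set: Clomiphene as positive control.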
# miR122 inh = miR-122 inhibition in Huh7 cells; Huh7 miR-122 Renilla luciferase sensor, 48 h; neutral wells = 0, positive control = 100; actives 0.3% (n = 340,000); activation (reporter increase), % at 12.5 µM;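 active = mean replicate activation score at least 90 and every replicate individually at or above 90; inconclusive = only one of the two criteria met; inactive = neither criterion met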;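 also: higher luciferase means less miR-122 activity so hits act as miR-122 inhibitors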
# PDI inh = inhibitors of human protein disulfide isomerase. P07237. PDI insulin aggregation turbidity, A650, 90 min. inhibition, % at 10 µM. actives 0.052% (n = 350,000);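 active = mean inhibition across replicates of 30% or more, whatever share of single replicates reach that level; inconclusive = mean inhibition below 30% while every single replicate reaches 30%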
# Target sequence (P07237 whole entry, looked up): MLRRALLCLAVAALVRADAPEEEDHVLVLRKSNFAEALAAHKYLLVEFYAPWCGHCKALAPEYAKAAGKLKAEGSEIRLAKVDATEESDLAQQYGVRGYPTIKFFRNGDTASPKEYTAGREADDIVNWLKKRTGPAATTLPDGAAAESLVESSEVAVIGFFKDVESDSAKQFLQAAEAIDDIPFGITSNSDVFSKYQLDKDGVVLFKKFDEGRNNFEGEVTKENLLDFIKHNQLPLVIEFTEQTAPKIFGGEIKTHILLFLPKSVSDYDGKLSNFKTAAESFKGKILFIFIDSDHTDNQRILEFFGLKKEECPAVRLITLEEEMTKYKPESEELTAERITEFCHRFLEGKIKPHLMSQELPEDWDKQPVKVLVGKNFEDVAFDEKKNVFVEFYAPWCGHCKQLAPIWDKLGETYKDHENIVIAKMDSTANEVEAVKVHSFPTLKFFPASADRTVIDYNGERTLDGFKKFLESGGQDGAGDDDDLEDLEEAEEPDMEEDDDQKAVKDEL
# * marks the source's active call; other numbers are inactive results; u = inconclusive; x = not tested or not shown; ! = a repeat was not active; [ ] = dose if it differs, or a comment.
SMILES,PglD DTNB,PvdQ acylase,ERp5 block,Cneo AK release,miR122 inh,PDI inh
COc1ccc2c(c1OC)C(=O)OC2Nc1ccccc1S(=O)(=O)C(F)F (configuration not stated),-1,-3,x,94*,-4,6
O=S(=O)(Cc1ccccc1)N1CCCCN2[C@H](C1)[C@H](c1ccc(-c3cccnc3)cc1)[C@@H]2CO,3,x,0,-3,9[16.7 µM],x
Cc1cc(C)cc(C(O)c2ncc(-c3ccccc3F)[nH]2)c1 (configuration not stated),0,x,0,12,110*,-4
CCC(C(=O)Nc1ccc(N2CCOCC2)c(S(=O)(=O)Nc2ccccc2OC)c1)c1ccccc1 (configuration not stated),x,-6,-2,x,121*,5
CSc1nc(N(C)CCO)c2sc3nc(-c4ccco4)c4c(c3c2n1)CCC4,-6,-13,x,3,-8,-1
C[C@@H]1CN([C@@H](C)CO)C(=O)c2cccc(NC(=O)c3ccncc3)c2O[C@@H]1CN(C)Cc1ccc(-c2ccccc2)cc1,-5,-3,0,7,-3[16.7 µM],-3
CC(C)NC(=O)N(C)C[C@H]1OCCCC[C@H](C)Oc2ccc(NC(=O)c3ccccc3)cc2C(=O)N([C@@H](C)CO)C[C@@H]1C,4,x,-1,95*,-8[16.7 µM],x
CC(C)NC(=O)Nc1ccc2c(c1)C(=O)N([C@@H](C)CO)C[C@@H](C)[C@@H](CN(C)S(=O)(=O)c1ccc(Cl)cc1)OCCCC[C@@H](C)O2,-1,x,-2,102*,1[16.7 µM],x
C[C@@H]1CN([C@H](C)CO)C(=O)c2cc(NC(=O)Nc3ccc4c(c3)OCO4)ccc2O[C@H]1CN(C)S(C)(=O)=O,1,x,0,-1,-3[16.7 µM],x
CCCNC(=O)Nc1ccc2c(c1)C(=O)N(C)C[C@@H](OC)[C@@H](C)CN(C(=O)CC)[C@H](C)CO2,-3,x,x,91*,29[16.7 µM],x
Cc1ccnc(NC(=O)CCCOc2cc(=O)n(C)c3ccccc23)c1,0,-17,-2,2,183*!,-9
CCCN1C[C@@H](C)[C@H](OC)CN(C)C(=O)c2cc(NC(=O)c3ccccc3F)ccc2OC[C@H]1C,1,x,-2,-5,-23[16.7 µM],x
CC(C)C#Cc1ccc([C@@H]2[C@H](CO)N3C(=O)CN(C(=O)NC4CCCCC4)C[C@@H]23)cc1,x,x,2,x,x,x
COc1ccc(C2Oc3ccccc3N2C(C)=O)cc1 (configuration not stated),4,1,x,-2,-11,-9
O=C(CSCc1ccco1)N1CCc2ccccc21,-3,86*,x,0,0,0
O=C(NCCc1ccccc1)[C@@H]1[C@@H](CO)[C@@H]2Cn3c(cccc3=O)[C@H]1N2C(=O)C1CCC1,-1,x,3,102*,40[16.7 µM],x
O=C(C[C@H]1C[C@@H]2c3cc(NC(=O)NC4CCCC4)ccc3O[C@@H]2[C@@H](CO)O1)NCc1ccc(Cl)cc1,0,x,98*,3,-7[16.7 µM],x
CC(=O)N1[C@H](C(=O)NC2CCC2)[C@@H](CO)[C@@H]2Cn3c(ccc(-c4ccc(F)cc4)c3=O)[C@@H]21,0,x,-2,48,x,x
C[C@H](CO)N1C[C@H](C)[C@@H](CN(C)C(=O)C2CCC2)Oc2cc(C#CCN(C)C)ccc2S1(=O)=O,1,x,4,1,1[16.7 µM],x
CN1C(=O)c2cc(NC(=O)Cc3ccccc3)ccc2OC[C@@H]2O[C@H](CC(=O)NCc3ccc(Cl)cc3)CC[C@@H]21,1,x,x,-2,293*[16.7 µM],x
CS(=O)(=O)Nc1ccc2c(c1)[C@@H]1C[C@H](CC(=O)NCc3ccc(Oc4ccccc4)cc3)O[C@@H](CO)[C@@H]1O2,0,x,8,4,20[16.7 µM],x
O=C(O)C[C@H]1C[C@@H]2c3cc(NC(=O)c4ccc5c(c4)OCO5)ccc3O[C@@H]2[C@@H](CO)O1,3,x,-7,7,-4[16.7 µM],x
C[C@H]1CN([C@@H](C)CO)C(=O)c2cc(-c3ccccc3F)cnc2O[C@@H]1CN(C)C(=O)c1cnccn1,0,x,-4,2,17[16.7 µM],x
O=C1/C(=C/c2cccc([N+](=O)[O-])c2)Oc2cc(O)ccc21,0,41*,-2,1,-6,-11
COc1cc(OC)c2c(-c3cccc(-c4ccc(CO)cc4)c3)cc(=O)oc2c1,-3,-6,x,-4,x,5
SMILES,PglD DTNB,PvdQ acylase,ERp5 block,Cneo AK release,miR122 inh,PDI inh
C[C@H](CO)N1C[C@H](C)[C@H](CN(C)C(=O)Nc2ccc(C(F)(F)F)cc2)OCCCC[C@H](C)Oc2ccc(NC(=O)Nc3ccc4c(c3)OCO4)cc2C1=O,-1,x,2,0,8[16.7 µM],x
C[C@@H]1CCCCO[C@@H](CN(C)C(=O)Nc2cccc3ccccc23)[C@@H](C)CN([C@H](C)CO)C(=O)c2cc(NS(=O)(=O)c3ccccc3)ccc2O1,1,x,4,95*,8[16.7 µM],x
CC(C)NC(=O)N(C)C[C@@H]1OCCCC[C@H](C)Oc2ccc(NC(=O)Cc3ccccc3)cc2C(=O)N([C@H](C)CO)C[C@H]1C,-2,x,1,101*,-7[16.7 µM],x
CC(C)C#Cc1ccc2c(c1)O[C@@H](CN(C)C(=O)Cc1ccccn1)[C@H](C)CN([C@H](C)CO)S2(=O)=O,-1,x,-5,-5,-4[16.7 µM],x
Cc1noc(C)c1NC(=O)N(C)C[C@@H]1OCCCC[C@H](C)Oc2ccc(NC(=O)Cc3ccccc3)cc2C(=O)N([C@@H](C)CO)C[C@H]1C,1,x,-1,1,-1[16.7 µM],x
Cc1ccc2c(c1)C1C3CCC(C3)C1S(=O)N2 (configuration not stated),x,57*,-2,x,x,1
C[C@@H]1CN([C@@H](C)CO)C(=O)Cc2cc(NC(=O)Nc3cccc4ccccc34)ccc2O[C@@H]1CN(C)Cc1ccc(C(=O)Nc2ccccc2N)cc1,x,x,4,x,x,x
CCOc1ccc(NC(=O)c2ccccn2)cc1,x,37*,0,x,x,-1
COCCNC(=O)C[C@H]1C[C@H]2c3cc(NC(=O)Nc4ccc(C(F)(F)F)cc4)ccc3O[C@H]2[C@@H](CO)O1,1,x,-1,1,5[16.7 µM],x
Cc1noc(C)c1NC(=O)Nc1ccc2c(c1)C(=O)N([C@H](C)CO)C[C@H](C)[C@H](CN(C)CC1CC1)OCCCC[C@H](C)O2,3,x,0,1,-3[16.7 µM],x
C[C@H]1CN([C@@H](C)CO)C(=O)c2cc(C3=CCCCC3)cnc2O[C@@H]1CN(C)CC1CCCC1,2,x,-168,-10,x,x
CO[C@H]1CN(C)C(=O)c2cc(NC(C)=O)ccc2OC[C@@H](C)N(C(=O)CN2CCOCC2)C[C@H]1C,3,x,11,0,-22[16.7 µM],x
CCCNC(=O)NC[C@@H]1[C@@H](c2ccc(C3=CCCC3)cc2)[C@@H](CO)N1C(=O)CC,3,x,-2,-3,143*[16.7 µM],x
CCNC(=O)Nc1ccc2c(c1)C(=O)N(C)[C@H]1CC[C@H](CC(=O)NCCN3CCCC3)O[C@@H]1CO2,3,x,x,-4,-37[16.7 µM],x
COc1cc(C2C(C(C)=O)=C(O)C(=O)N2CCc2c[nH]c3ccccc23)ccc1O (configuration not stated),-1,9,x,1,2,41*
CC(=O)Nc1ccc(S(=O)(=O)Nc2cccc(-c3csc(C)n3)c2)cc1,8,-13,11,10,283*,-1
C[C@@H]1O[C@@H](OC[C@H]2O[C@@H](Oc3cc(O)c4c(=O)cc(-c5ccc(O)c(O)c5)oc4c3)[C@H](O)[C@@H](O)[C@@H]2O)[C@H](O)[C@H](O)[C@H]1O,-5,-4,x,0,-3,4
C[C@@H]1CN([C@@H](C)CO)C(=O)c2cc(NC(=O)Nc3ccccc3)ccc2O[C@H]1CN(C)C(=O)Nc1ccc2c(c1)OCO2,x,x,x,x,-2[16.7 µM],x

# Screens (PubChem)
